Laboratory results published in BindingDB's records for doi:10.1021/jm049337s (Leiden/Amsterdam Center For Drug Research, 2005).

Columns and labels:
Adenosine receptor A1 [1] = target: T1, Adenosine receptor A1 (Homo sapiens, UniProt P30542); assay: Association constant for [3H]CCPA binding to Adenosine A1 receptor in the presence of compound; conditions: read-out: kon (M-1-s-1)
T1 sequence (P30542 whole entry): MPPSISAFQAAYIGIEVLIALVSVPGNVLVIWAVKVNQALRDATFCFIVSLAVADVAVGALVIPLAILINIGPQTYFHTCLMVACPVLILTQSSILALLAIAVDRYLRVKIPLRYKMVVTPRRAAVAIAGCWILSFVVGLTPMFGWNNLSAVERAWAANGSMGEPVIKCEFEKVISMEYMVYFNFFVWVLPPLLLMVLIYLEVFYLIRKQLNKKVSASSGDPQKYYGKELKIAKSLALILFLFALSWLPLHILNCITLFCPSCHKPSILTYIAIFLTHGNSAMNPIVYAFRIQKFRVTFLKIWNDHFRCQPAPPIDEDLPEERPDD
In short: (§1)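 Kinetics on membranes (30 µg) from CHO cells expressing recombinant human A1 receptors, using [3H]CCPA at 1 nM, with or without compound. Association was started by adding membranes to the radioligand. For dissociation, membranes were preloaded with radioligand for 60 min at 25 °C, then 100 µM 8-cyclopentyltheophylline was added. Bound ligand was separated by GF/B filtration and counted by scintillation; t1/2 and rate constants were derived.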

Adenosine receptor A1 [2] = target: T1, Adenosine receptor A1; assay: Dissociation constant for [3H]-CCPA binding to Adenosine A1 receptor in the presence of compound; in short: as §1

- kon (Adenosine receptor A1 [1]): 4.16e+06 M⁻¹ s⁻¹
- koff (Adenosine receptor A1 [2]): 0.001 s⁻¹
SMILES: c1ccc(-c2n/c(=N/C3CCCC3)sn2-c2ccccc2)cc1
